{"source": "BindingDB's records for doi:10.1021/jm00001a007", "about": "(Sandoz Pharma, 1995)", "key": {"D(2) dopamine receptor": {"target": "D(2) dopamine receptor (Bos taurus, UniProt P20288)", "sequence (P20288 whole entry)": "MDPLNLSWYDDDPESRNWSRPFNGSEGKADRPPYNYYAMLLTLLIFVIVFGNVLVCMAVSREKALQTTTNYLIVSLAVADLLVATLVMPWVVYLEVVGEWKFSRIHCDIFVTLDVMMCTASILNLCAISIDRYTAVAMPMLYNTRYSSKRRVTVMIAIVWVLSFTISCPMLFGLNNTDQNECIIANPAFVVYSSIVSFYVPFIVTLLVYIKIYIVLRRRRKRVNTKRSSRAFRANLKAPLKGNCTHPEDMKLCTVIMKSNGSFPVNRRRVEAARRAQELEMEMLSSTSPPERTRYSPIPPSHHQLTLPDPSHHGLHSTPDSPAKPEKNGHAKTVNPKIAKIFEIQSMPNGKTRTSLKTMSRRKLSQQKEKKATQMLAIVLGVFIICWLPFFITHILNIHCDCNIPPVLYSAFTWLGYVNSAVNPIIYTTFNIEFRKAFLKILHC", "assay": "Binding affinity towards Dopamine receptor D2 of calf striatal tissue using [3H]spiperone", "summary_of_the_method": "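Calf striatal membranes, [3H]spiperone. Cinanserin (0.5 μM) masked 5-HT2A sites; nonspecific binding defined with haloperidol (5 μM). Displacement IC50 converted to KD (Cheng–Prusoff), reported as pKD.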"}, "[1]": {"target": "T1, Alpha-1A adrenergic receptor (Bos taurus, UniProt P18130)", "T1 sequence (P18130 whole entry)": "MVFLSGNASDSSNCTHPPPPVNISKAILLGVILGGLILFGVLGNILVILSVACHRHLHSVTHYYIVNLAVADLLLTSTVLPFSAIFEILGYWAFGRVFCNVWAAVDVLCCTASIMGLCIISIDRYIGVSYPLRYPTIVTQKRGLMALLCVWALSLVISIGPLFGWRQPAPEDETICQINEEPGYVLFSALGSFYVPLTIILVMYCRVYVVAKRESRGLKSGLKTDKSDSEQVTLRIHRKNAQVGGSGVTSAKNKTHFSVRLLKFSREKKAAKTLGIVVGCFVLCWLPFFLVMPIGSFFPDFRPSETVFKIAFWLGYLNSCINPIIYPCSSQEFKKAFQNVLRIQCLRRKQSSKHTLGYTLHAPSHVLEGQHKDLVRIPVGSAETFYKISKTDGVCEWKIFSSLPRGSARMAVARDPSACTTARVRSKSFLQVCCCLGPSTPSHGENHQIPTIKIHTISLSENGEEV", "assay": "Binding affinity towards Alpha-1 adrenergic receptor of calf brain cortex using [3H]prazosin", "summary_of_the_method": "(§1)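 Membranes from fresh calf brain cortex. Nonspecific binding defined with 10 μM phentolamine for α1 ([3H]prazosin) and with 1 μM unlabeled clonidine for α2 ([3H]clonidine). IC50 converted to KD (Cheng–Prusoff), given as pKD.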"}, "[2]": {"target": "T2, Alpha-2A adrenergic receptor (Bos taurus, UniProt Q28838)", "T2 sequence (Q28838 whole entry)": "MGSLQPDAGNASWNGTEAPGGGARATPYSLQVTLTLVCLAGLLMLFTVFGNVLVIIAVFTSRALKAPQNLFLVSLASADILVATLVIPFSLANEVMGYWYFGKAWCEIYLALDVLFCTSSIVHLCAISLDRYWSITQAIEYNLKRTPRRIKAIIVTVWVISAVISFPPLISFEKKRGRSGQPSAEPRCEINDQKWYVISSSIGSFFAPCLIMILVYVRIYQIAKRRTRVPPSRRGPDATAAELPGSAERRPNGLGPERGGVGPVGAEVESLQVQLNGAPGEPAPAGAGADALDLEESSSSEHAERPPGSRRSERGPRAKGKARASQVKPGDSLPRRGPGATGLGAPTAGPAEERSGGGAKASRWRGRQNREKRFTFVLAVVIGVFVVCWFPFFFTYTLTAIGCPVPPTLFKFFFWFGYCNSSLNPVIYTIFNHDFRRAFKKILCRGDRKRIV", "assay": "Binding affinity towards Alpha-2 adrenergic receptor of calf brain cortex using [3H]clonidine", "summary_of_the_method": "as §1"}, "[3]": {"target": "5-hydroxytryptamine 2A receptor", "assay": "Binding affinity towards 5-hydroxytryptamine 2A receptor in rat cortex preparations using [3H]ketanserin", "summary_of_the_method": "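5-HT2 sites: rat cortex for 2A ([3H]ketanserin), porcine choroid plexus for 2C ([3H]mesulergine). Nonspecific binding defined with 10 μM mianserin. Displacement-curve IC50 converted to KD via Cheng–Prusoff; expressed as pKD.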"}, "D(1A) dopamine receptor": {"target": "D(1A) dopamine receptor (Bos taurus, UniProt Q95136)", "sequence (Q95136 whole entry)": "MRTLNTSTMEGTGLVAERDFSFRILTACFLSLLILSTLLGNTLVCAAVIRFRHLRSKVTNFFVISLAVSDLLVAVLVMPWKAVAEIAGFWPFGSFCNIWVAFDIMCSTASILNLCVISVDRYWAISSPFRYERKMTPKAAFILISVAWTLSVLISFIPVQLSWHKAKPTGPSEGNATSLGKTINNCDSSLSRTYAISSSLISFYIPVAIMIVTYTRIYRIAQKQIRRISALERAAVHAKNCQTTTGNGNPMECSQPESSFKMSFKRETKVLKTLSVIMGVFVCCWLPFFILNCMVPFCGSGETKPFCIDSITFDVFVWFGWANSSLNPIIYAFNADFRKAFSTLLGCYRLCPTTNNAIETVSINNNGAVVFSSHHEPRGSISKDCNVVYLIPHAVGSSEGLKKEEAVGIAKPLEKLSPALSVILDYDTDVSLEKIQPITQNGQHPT", "assay": "Binding affinity towards Dopamine receptor D1 of calf striatal tissue using [3H]SCH-23390", "summary_of_the_method": "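Calf striatal membranes, [3H]SCH-23390. Nonspecific binding defined with 1 μM unlabeled SCH-23390. IC50 from displacement curves converted via Cheng–Prusoff to KD, expressed as pKD.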"}}, "note": "pKd: −log10 of the molar value. Where a name gives a salt, the structure may show the parent alone.", "data": [{"smiles": "CN1CC[C@@H]2CN3CCc4cccc(c43)[C@@H]2C1", "note": "[SDZ SER 082 FUMARATE]", "values": [{"measurement": "pKd", "setting": "D(2) dopamine receptor", "result": "> 5.00"}, {"measurement": "pKd", "setting": "[1]", "result": 6.00}, {"measurement": "pKd", "setting": "[2]", "result": 6.00}, {"measurement": "pKd", "setting": "[3]", "result": 6.20}, {"measurement": "pKd", "setting": "D(1A) dopamine receptor", "result": "> 5.00"}]}]}
